This note sets out measurements from ChEMBL document CHEMBL4392833, “Thiazolyl-pyrazole derivatives as potential antimycobacterial agents” (Bioorg Med Chem Lett, 2019).

In test [1] the test system is Mycobacterium tuberculosis variant bovis. Briefly: Antitubercular activity against dormant stage of Mycobacterium bovis BCG ATCC 35743 after 12 days by nitrate reductase assay. The format is functional, organism-based. To be noted: BCG str. ATCC 35743, 288 h.
Test [2] shares this test system. Briefly: Antitubercular activity against dormant stage of Mycobacterium bovis BCG ATCC 35743 by two fold dilution technique. The format is functional. To be noted: BCG str. ATCC 35743. Summed up:
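MIC against dormant-stage bacilli, read out by XTT reduction menadione assay (XRMA), with rifampicin MIC determined the same way as reference.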

For test [3] the test system is unchanged. Briefly: Antitubercular activity against dormant stage of Mycobacterium bovis BCG ATCC 35743 assessed as growth inhibition at 10 ug/ml after 12 days by nitrate reductase assay relative to control. The format is functional. The settings on record: BCG str. ATCC 35743, 288 h.
The test system is the same in test [4]. Briefly: Antitubercular activity against dormant stage of Mycobacterium bovis BCG ATCC 35743 assessed as growth inhibition at 3 ug/ml after 12 days by nitrate reductase assay relative to control. The format is functional. The settings on record: BCG str. ATCC 35743, 288 h.
Test [5] has the same test system. The test is described as follows: Antitubercular activity against dormant stage of Mycobacterium bovis BCG ATCC 35743 assessed as growth inhibition at 30 ug/ml after 12 days by nitrate reductase assay relative to control. Format: functional. The settings on record: BCG str. ATCC 35743, 288 h.
Test [6] has the same test system. Briefly: Potency index, ratio of rifampicin MIC to test compound MIC for dormant stage of Mycobacterium bovis BCG ATCC 35743. Format: functional, BCG str. ATCC 35743.

For orientation: IC50 means the concentration that inhibits the measured activity by half. One may read the MIC90 as an inhibitory concentration at the 90% level, which refers to growth in some studies and to a panel of isolates in others. Higher therefore signals weaker potency. Usually inhibition stands for the percentage by which the read-out fell short of the control. In test [1], `Cc1nc(C)c(-c2nn(-c3ccc(F)cc3)cc2/C=C/C(=O)c2c(O)cc(C)c(Cl)c2C)s1` showed a concentration for half-maximal inhibition (IC50) of over 30 µg/mL. In addition, the MIC90 in test [2] was over 30 µg/mL. Moreover, the inhibition at 10 µg/mL in test [3] is 4.19%. Besides, the inhibition at 3 µg/mL in test [4] amounted to 8.39%. For the same molecule, the inhibition at 30 µg/mL in test [5] amounted to 9.91%.

`Cc1nc(C)c(-c2nn(-c3ccc(F)cc3)cc2/C=C/C(=O)c2cc(Cl)ccc2O)s1` had a 50% inhibitory concentration (IC50) in test [1] of over 30 µg/mL. This molecule also gave an MIC90 in test [2] of over 30 µg/mL. Further, the inhibition at 10 µg/mL in test [3] stood at 5.45%. Moreover, the inhibition at 3 µg/mL in test [4] was 5.71%. Also, the inhibition at 30 µg/mL in test [5] is 19.6%.

With `Cc1nc(C)c(-c2nn(-c3ccc(F)cc3)cc2/C=C/C(=O)c2cc(Br)ccc2O)s1`, the IC50 in test [1] is over 30 µg/mL. Also, in test [2], the MIC90 is over 30 µg/mL. In test [3], the inhibition at 10 µg/mL came to 16.4%. For the same molecule, the inhibition at 3 µg/mL in test [4] turned out to be 5.7%. In addition, the inhibition at 30 µg/mL in test [5] was 19.2%.

`Cc1ccc(O)c(C(=O)/C=C/c2cn(-c3ccc(F)cc3)nc2-c2sc(C)nc2C)c1` showed an IC50 in test [1] of 1.59 µM. In test [2], the MIC90 was found to be 16.2 µM. Also, the inhibition at 10 µg/mL in test [3] stood at 85.2%. Besides, the inhibition at 3 µg/mL in test [4] was 60.9%. Further, the inhibition at 30 µg/mL in test [5] was 96.9%.

On to `Cc1ccc(O)c(C2=NNC(c3cn(-c4ccc(F)cc4)nc3-c3sc(C)nc3C)C2)c1` (stereo not drawn), for which, in test [1], the half-maximal inhibitory concentration (IC50) turned out to be 46.4 µM. In addition, the MIC90 in test [2] came to 63.1 µM. Besides, the inhibition at 10 µg/mL in test [3] stood at 82.7%. Besides, the inhibition at 3 µg/mL in test [4] was found to be 33%. The inhibition at 30 µg/mL in test [5] amounted to 97.5%.

In turn, `Cc1nc(C)c(-c2nn(-c3ccc(F)cc3)cc2C2CC(c3cc(Br)ccc3O)=NN2)s1` (stereo not drawn) came in with an IC50 in test [1] of 5.79 µM. Besides, the Ratio in test [6] was 4. The same molecule registered an MIC90 in test [2] of 0.39 µM. The inhibition at 10 µg/mL in test [3] was 98.7%. For the same molecule, in test [4], the inhibition at 3 µg/mL is 96.2%. Besides, the inhibition at 30 µg/mL in test [5] turned out to be 99.5%.

For `Cc1nc(C)c(-c2nn(-c3ccc(F)cc3)cc2C2CC(c3c(O)cc(C)c(Cl)c3C)=NN2)s1` (stereo not drawn), in test [1], the IC50 was found to be 5.04 µM. Further, in test [2], the MIC90 was 4.55 µM. The inhibition at 10 µg/mL in test [3] came to 98%. Moreover, the inhibition at 3 µg/mL in test [4] came out at 89%. For the same molecule, the inhibition at 30 µg/mL in test [5] amounted to 98.4%.

Molecule `Cc1ccc2oc(-c3cn(-c4ccc(F)cc4)nc3-c3sc(C)nc3C)cc(=O)c2c1` yielded an IC50 in test [1] of 5.89 µM. The molecule also came in with an MIC90 in test [2] of 1.18 µM. In addition, in test [3], the inhibition at 10 µg/mL came out at 96.6%. Moreover, the inhibition at 3 µg/mL in test [4] came to 97.6%. The inhibition at 30 µg/mL in test [5] turned out to be 95.6%.

With `Cc1nc(C)c(-c2nn(-c3ccc(F)cc3)cc2-c2cc(=O)c3cc(Cl)c(C)cc3o2)s1`, the concentration for half-maximal inhibition (IC50) in test [1] came out at 3.69 µM. In test [2], this molecule gave an MIC90 of 2.85 µM. Further, the inhibition at 10 µg/mL in test [3] was determined as 98.9%. In test [4], the inhibition at 3 µg/mL turned out to be 99.7%. Also, the inhibition at 30 µg/mL in test [5] was found to be 98.2%.

`Cc1nc(C)c(-c2nn(-c3ccc(F)cc3)cc2/C=C/C(=O)c2cc(Cl)cc(Cl)c2O)s1` displayed an IC50 in test [1] of over 30 µg/mL. Moreover, the MIC90 in test [2] was over 30 µg/mL. In addition, in test [3], the inhibition at 10 µg/mL was found to be 10.1%. Moreover, the inhibition at 3 µg/mL in test [4] stood at 8.72%. The inhibition at 30 µg/mL in test [5] was found to be 29.8%.

As to `Cc1nc(C)c(-c2nn(-c3ccc(F)cc3)cc2C2CC(c3cc(Cl)ccc3O)=NN2)s1` (stereo not drawn), the concentration for half-maximal inhibition (IC50) in test [1] was 2.48 µM. The MIC90 in test [2] stood at 1.54 µM. In test [3], the inhibition at 10 µg/mL stood at 99.7%. Also, the inhibition at 3 µg/mL in test [4] is 99.2%. Moreover, in test [5], the inhibition at 30 µg/mL came to 99.7%.

Turning to `Cc1nc(C)c(-c2nn(-c3ccc(F)cc3)cc2/C=C/C(=O)c2cc(Cl)c(C)cc2O)s1`, in test [1], half-maximal inhibition (IC50) required 0.79 µM. Moreover, the MIC90 in test [2] is 6.85 µM. Besides, the inhibition at 10 µg/mL in test [3] turned out to be 52.8%. Further, the inhibition at 3 µg/mL in test [4] came out at 8.47%. Further, in test [5], the inhibition at 30 µg/mL was 97.2%.

For `Cc1nc(C)c(-c2nn(-c3ccc(F)cc3)cc2C2CC(c3cc(Cl)c(C)cc3O)=NN2)s1` (stereo not drawn), in test [1], the IC50 was 9.65 µM. Moreover, the MIC90 in test [2] worked out at 4.77 µM. Moreover, the inhibition at 10 µg/mL in test [3] worked out at 89.7%. In addition, the inhibition at 3 µg/mL in test [4] worked out at 69.6%. Further, the inhibition at 30 µg/mL in test [5] came out at 98.5%.

Turning to `CO[C@H]1/C=C/O[C@@]2(C)Oc3c(C)c(O)c4c(O)c(c(/C=N/N5CCN(C)CC5)c(O)c4c3C2=O)NC(=O)/C(C)=C\C=C\[C@H](C)[C@H](O)[C@@H](C)[C@@H](O)[C@@H](C)[C@H](OC(C)=O)[C@@H]1C` [RIFAMPIN], the IC50 in test [1] was 0.91 µM. In test [2], this molecule registered an MIC90 of 0.98 µM.
